Sampled rows, rich in hits. Any-hit rate of the full collection: about 2.3%.
T cell modulator – T cell immune modulation candidate. 2C CD8+ T cell-vesicle binding, flow cytometry; active compounds read low. response (vesicle binding), % at 7 µM. actives 0.068% (n = 330,000);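 active = response, share of CD8 T cells binding vesicles, and their 90th percentile fluorescence all below set limits, cut at about 80% in these data, passing the limit was not always enough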;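 note: values below 100% mean blocked vesicle binding to the CD8+ T cells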
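Read-out – percent CD8+ FL2 mean versus row control · System – murine 2C transgenic CD8+ T lymphocytes · Times – 1.5 h cell–vesicle binding at 37 °C, then 20 min icy labelling · Control set – naked vesicles low, QL9 vesicles with vehicle high · Detection – cytometric PE anti-B7-1 and Alexa647 anti-CD8 signals after 1% paraformaldehyde fixation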
pCIP destab – compounds decreasing mouse p/CIP protein stability | AID 1984 | decrease of EGFP signal, % at 10 µM | actives 0.01% (n = 290,000) | Q05BA5 | F442A p/CIP-EGFP cells, EGFP fluorescence, 16 h;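 active = EGFP signal decrease of at least 30% at 10 µM or well 3 SD below plate mean, unless failing retest; inactive = the rest, including hits failing retest or dose response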
GPR7 antagonist – antagonists of human GPR7 (neuropeptides B/W receptor 1); P48145; GPR7-expressing cells, fluorescence antagonist assay; inhibition, % at 4.4 µM; actives 1.1% (n = 290,000); AID 1861; in the data active = inhibition above about 16%, passing the limit was not always enough;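 note: cells stimulated with the agonist NPW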
CHT PAM – allosterically activates the human high affinity choline transporter. AID 488977. CHT-expressing cells, membrane potential dye, choline EC20; active compounds read high; LV-AA mutant CHT in HEK293 cells. actives 0.49% (n = 310,000). B-score at 10 µM;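 active = initial fluorescence not abnormally high and integrated response B-score, plate-corrected, over 3 SD above library mean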
Target sequence (Q9GZV3 whole entry, looked up): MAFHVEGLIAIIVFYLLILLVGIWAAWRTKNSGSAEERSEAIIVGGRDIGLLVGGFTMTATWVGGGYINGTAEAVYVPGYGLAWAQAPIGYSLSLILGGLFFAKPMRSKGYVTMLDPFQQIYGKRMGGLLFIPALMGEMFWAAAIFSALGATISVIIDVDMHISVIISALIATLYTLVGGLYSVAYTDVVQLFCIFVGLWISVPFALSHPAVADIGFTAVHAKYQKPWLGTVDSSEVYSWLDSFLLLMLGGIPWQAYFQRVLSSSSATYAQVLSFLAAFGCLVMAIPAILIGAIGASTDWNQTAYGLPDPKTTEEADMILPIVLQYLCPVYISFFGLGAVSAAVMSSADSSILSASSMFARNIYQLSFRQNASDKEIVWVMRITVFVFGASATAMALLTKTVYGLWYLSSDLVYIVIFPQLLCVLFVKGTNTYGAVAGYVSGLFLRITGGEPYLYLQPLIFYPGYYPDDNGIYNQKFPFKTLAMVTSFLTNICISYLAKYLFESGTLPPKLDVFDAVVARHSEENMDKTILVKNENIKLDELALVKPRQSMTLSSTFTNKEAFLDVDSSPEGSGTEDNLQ
CHT inh – inhibits the human high affinity choline transporter. Q9GZV3. CHT-expressing cells, membrane potential dye, choline response; active compounds read low. B-score at 10 µM. actives 0.86% (n = 310,000). AID 488975;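 active = B-score over 3 SD under the library average, and starting fluorescence ratio not unusually high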;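 note: choline stimulus applied at its EC90 after an EC20 pre-addition; B-score computed on integrated fluorescence ratio after choline addition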
Pemphigus Ab inh – human desmoglein-3 autoantibody binding inhibition. P32926. DSG3-coupled beads, scFv-anti-DSG3-GFP binding, flow cytometry; active compounds read low. binding (percent of control), % at 10 µM. actives 0.48% (n = 310,000);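 active = binding more than 3 SD below its plate's average and above zero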;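 note: hits lower antibody fragment binding to DSG3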
CHT activ conf – human CHT activation, confirmatory screen; shares compounds with CHT PAM; CHT-expressing cells, membrane potential dye fluorescence (FDSS); % of choline EC20–EC90 response window; HEK293 expressing CHT LV-AA mutant; choline added at its EC20; activation, % at 10 µM; actives 91% (n = 2,500);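 active = primary screen active, with duplicate mean activation above negative control mean plus 3 SD, cut at about 11% in these data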
HEK293 MP dye – activity in parental HEK293 cells lacking CHT | shares compounds with CHT PAM | membrane potential dye fluorescence (FDSS); measured after EC20 choline addition | ratio readout change at 10 µM, hits read low | actives 62% (n = 2,500);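 active = duplicate-averaged ratio beyond 3 SD from buffer wells, up or down, though filed actives are nearly all decreases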
Numbers stand for hits; i = inactive; nt = not tested or not shown.

SMILES	T cell modulator	pCIP destab	GPR7 antagonist	CHT PAM	CHT inh	Pemphigus Ab inh	CHT activ conf	HEK293 MP dye
Cc1ccc(NC(=O)CN(C)C(=O)C2CCC2)cc1	nt	nt	nt	nt	nt	i	nt	nt
NNC(=O)c1ccc(-c2cccc([N+](=O)[O-])c2)o1	i	i	i	i	i	i	14.6	-22.7
CN(CC(=O)Nc1cccc(F)c1)C(=O)c1cc([N+](=O)[O-])ccc1N1CCCCC1	i	nt	nt	i	i	i	17	i
CN(Cc1ccc(F)cc1)C(=O)C(c1ccccc1)c1ccccc1	i	i	i	i	i	i	37	i
CCOc1ccc(S(=O)(=O)N2CCOCC2)cc1NC(=O)CCN1C(=O)NC2(CCCC2)C1=O	nt	nt	nt	nt	nt	i	nt	nt
Cc1nc2ccc(NC(=O)c3ccc(=O)[nH]c3)cc2s1	i	i	i	i	i	i	33	-39
Cc1ccc(C(=O)N2CCN(Cc3ccccc3)CC2)cc1S(=O)(=O)N1CCOCC1	nt	nt	nt	nt	nt	i	nt	nt
CCOC(=O)c1c[nH]c2c(Cl)ccc(Cl)c2c1=O	i	i	i	7.2	i	nt	69	-64
CCCCn1c(=N)n(CC(O)COc2ccccc2)c2ccccc21 (centres undefined)	i	i	i	i	i	i	35.5	i
C#CCOc1ccc(CNC[C@H]2O[C@@H](n3ccc(N)nc3=O)[C@H](O)[C@@H]2O)cc1	nt	nt	nt	nt	nt	i	nt	nt
C[C@@H]1CN([C@@H](C)CO)C(=O)CCCn2cc(nn2)CO[C@H]1CN(C)S(=O)(=O)c1ccc(C#N)cc1	nt	nt	nt	nt	nt	i	nt	nt
CCOC(=O)N1CCN(C(=O)c2ccc(N(Cc3ccc(Cl)cc3)S(C)(=O)=O)cc2)CC1	i	i	i	8.8	i	i	i	i
CCOC(=O)c1c(NC(=O)Cc2ccccc2)sc2c1CCN(C)C2	i	i	i	i	i	i	nt	nt
COc1ccc(N(Cc2ccccc2)S(=O)(=O)c2cccc(C(=O)NCC3CCCO3)c2)cc1 (centres undefined)	nt	nt	nt	nt	nt	i	nt	nt
Cc1cc[n+]2cc(-c3cccc([N+](=O)[O-])c3)c(-c3cccc([N+](=O)[O-])c3)cc2c1	i	i	i	7	i	i	65.0	-84.5
COc1ccc(Nc2nc(-c3sc(N)nc3C)cs2)cc1	i	i	i	i	i	nt	nt	nt
C/C(=N\Nc1ccc(S(=O)(=O)Nc2ccc(Cl)cc2)cc1[N+](=O)[O-])c1ccc(N2CCOCC2)cc1	i	i	i	i	i	i	nt	nt
COc1ccc(C(=O)OCC(=O)Nc2ccc(Cl)c(C(F)(F)F)c2)c(OC)c1OC	i	i	i	7.61	i	i	i	i
O=C(N/N=C/c1cccs1)c1cc(-c2ccncc2)nc2ccccc12	i	i	i	i	i	i	43.7	i
CC1(C)Cc2c(sc3c2C2=NCCN2C=N3)CS1	i	i	i	9.49	i	i	33.9	-62.1
C/C(=N\NC(=O)c1nn(C)cc1Br)c1ccncc1	i	i	i	7.3	i	i	17	-37
CC(C)Cc1nc(N2CCN(C(=O)c3ccco3)CC2)c(C#N)c2c1CCCC2	i	i	i	i	i	i	nt	nt
Cc1cc(-c2ccccc2)cc(-c2ccccc2)[n+]1C	i	i	i	6.8	i	i	79	-23
Cc1cc(N2CCN(Cc3nc(-c4ccc(F)cc4)oc3C)CC2)cc(C)n1	i	i	i	6.8	i	i	43	-47
CCOC(=O)C1C(C)N=C2SCC(=O)N2C1c1cccc(Br)c1 (centres undefined)	i	i	i	i	i	i	i	i
SMILES	T cell modulator	pCIP destab	GPR7 antagonist	CHT PAM	CHT inh	Pemphigus Ab inh	CHT activ conf	HEK293 MP dye
COc1ccc2c(CC(=O)Nc3ccc4nc(N5CCOCC5)sc4c3)coc2c1	nt	nt	nt	nt	nt	i	nt	nt
CC(OC(=O)c1cccc(-n2cnnn2)c1)C(=O)NC1(C#N)CCCCC1 (centres undefined)	i	nt	nt	nt	nt	i	nt	nt
COc1ccc2cc(C3=CCCC3(C)C(=O)O)ccc2c1 (centres undefined)	nt	nt	nt	nt	nt	i	nt	nt
Cc1ccc(CCNc2ncnc(Cl)c2N)cc1	nt	nt	nt	nt	nt	i	nt	nt
C[n+]1ccc(/C=C/c2ccccc2O)c2ccccc21	i	i	i	i	i	i	30	-39
CC1(C2CC(=O)c3c(O)ccc(O)c3C2)OCCO1 (centres undefined)	nt	nt	nt	nt	nt	i	nt	nt
CCC(C)N1CCC2(CC1)N=c1c(c3c4c5c(C)c(O)c3c(O)c1=NC(=O)C(C)=CC=C[C@H](C)[C@H](O)[C@@H](C)[C@@H](O)[C@@H](C)[C@H](OC(C)=O)[C@H](C)[C@@H](OC)C=CO[C@@](C)(O5)C4=O)N2 (some centres undefined)	i	nt	nt	i	i	i	22.0	-41.7
Cc1cc(NCCCn2ccnc2)n2nc(-c3ccc(Cl)cc3)cc2n1	nt	i	i	8.93	i	i	37.7	-80.1
c1ccc(N2CCN(c3ccc4nncn4n3)CC2)nc1	i	i	i	9.7	i	i	66	-58
CCOC(=O)c1cc2c(=O)n3ccccc3nc2n(CC2CCCO2)c1=NC(=O)/C=C/c1ccccc1 (centres undefined)	i	i	i	i	i	i	14.8	i
Cc1coc2cc3oc(=O)c(CCC(=O)NCCCN4CCCC4=O)c(C)c3cc12	i	i	i	i	i	i	nt	nt
CC1(c2ccc(OC(F)F)cc2)NC(=O)N(CC(=O)NC2CCCCC2)C1=O (centres undefined)	nt	i	i	i	i	i	nt	nt
COc1ccc(CCN(Cc2cc3cc(C)c(C)cc3nc2Cl)C(=O)C2CC2)cc1	i	i	i	9.18	i	i	i	i
CC(=O)c1ccc(N2CCN(CC(O)COC(c3ccccc3)c3ccccc3C)CC2)cc1 (centres undefined)	i	i	i	i	i	i	nt	nt
COc1ccc(C(=O)CSc2nnc(-c3ccco3)n2CC2CCCO2)cc1 (centres undefined)	i	i	i	i	i	i	nt	nt
CCOC(=O)CSc1nc2sc(C)c(C)c2c(=O)n1C	i	i	i	i	i	nt	nt	nt
Cc1cc(C)c(C(N)=O)c(SCC(=O)c2cc(C)n(-c3cc(C)on3)c2C)n1	i	nt	nt	nt	nt	i	nt	nt
CCN(CC)CCCNC(=O)c1cn(C)c2ccc(S(=O)(=O)N(C)C)cc2c1=O	i	i	i	6.4	i	i	55	-35
C[C@H]1CCCCO[C@H](CN(C)C(=O)C2CCCCC2)[C@@H](C)CN([C@@H](C)CO)C(=O)c2cc(NC(=O)NC3CCCCC3)ccc2O1	nt	nt	nt	nt	nt	i	nt	nt
COc1ccc(Nc2ccc3c(c2)=NC2(CCCCC2)[N+]=3[O-])cc1	i	i	i	7.2	i	i	51	-73
Cc1nnc2c(N3CCN(CCO)CC3)nc3ccccc3n12	i	i	i	i	i	i	52.1	-50
COc1ccc(CNCCC(c2ccc(F)cc2)c2ccc(OC)cc2)cc1 (centres undefined)	i	i	47	i	i	nt	i	i

High-throughput results: PubChem, several laboratories
